Here are results for 99 compounds from ChEMBL document CHEMBL4513216, “Probing the Open Global Health Chemical Diversity Library for Multistage-Active Starting Points for Next-Generation Antimalarials” (ACS Infect Dis, 2020).

The data set in a line: Toxicity liver stage against HepG2, at 10uM. The data set is classed as cell-based. Further details: test concentration 10 uM, cell line HepG2-A16-CD81EGFP. The following applies: human, HepG2-A16-CD81EGFP cells; read-out: INHIBITION
In outline:
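Uninfected HepG2-A16-CD81EGFP cells, 3 × 10^3 per well, 1536-well, plated on prespotted compound at 10 μM final, parasite-free screening media added to match infected plates; puromycin 10 μM positive, DMSO 0.5% negative; run in parallel with 48 h PbLuc assay at 37 °C, 5% CO2; viability by CellTiter-Glo luminescence, normalized to controls.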
Consider `O=C(c1cnc(-c2noc3cc(N4CCCC4)ccc23)s1)N1CCCC1`, for which the cytotoxicity at 10 µM was -3.83%.
For the compound `CNC(=O)N1CC[C@@H]2CN(CCc3cccc(OC)c3)S(=O)(=O)[C@@H]2CC1`, the cytotoxicity at 10 µM was -1.46%.
In the case of `Cc1cc(=O)[nH]c(=O)n1COCCOCc1ccccc1`, the cytotoxicity at 10 µM worked out at 3.36%.
For `O=C(O)CSc1nccc(-c2ccc3c(c2)OCO3)n1`, the cytotoxicity at 10 µM is -3.61%.
Regarding `CCn1ncc2c(C(F)F)cc(-c3ccn(C)n3)nc21`, the cytotoxicity at 10 µM was -1.21%.
Take `Cc1cc(NC(=O)CN2CCN(C3CCCC3)C(=O)C2)nn1C`: the cytotoxicity at 10 µM turned out to be 0.825%.
The result for `Cc1cc(C(F)F)nn1CC(=O)NCc1nccn1C` reads -2.17%; that for `Nc1nc(N)c2c(n1)OC1(COCCN(Cc3nccs3)C1)C2` (centres undefined), -0.56%; that for `O=C(O)C1CN(c2cncc(Cc3ccccc3)n2)C1`, 0.885%.
As for `CC1CCN(Cc2c(C(C)C)[nH]c3ncccc23)CC1`, the cytotoxicity at 10 µM was -6.43%.
To `CCN(CC)C(=O)CN1CCC(c2nc(C)c3c(n2)N(C)CCC3)CC1` belongs 4.14%; to `CC(C)OCC(=O)N1CCC(c2ncncc2-c2ccnc(N)c2)C1` (centres undefined), -2.44%.
`Clc1ccc(CN(CCN2CCOCC2)Cc2cccnc2)cc1Cl`: the cytotoxicity at 10 µM was -9.96%.
As for `Cn1cc(NCCOc2ccc(F)cc2)cn1`, the cytotoxicity at 10 µM is -1.51%.
Turning to `CC(C)(C)SCC(=O)Nc1cc(-n2nnnc2C2CC2)ccc1F`, the cytotoxicity at 10 µM is -12%.
On to `CSc1cc2c(cc1NC(=O)NCc1ccncc1)OCCO2`, for which the cytotoxicity at 10 µM was found to be 7.55%.
In the case of `CCC(CO)Nc1nc(C(F)F)nc2ccccc12` (centres undefined), the cytotoxicity at 10 µM was determined as 1.26%.
In the case of `CCOC(C)c1nccn1Cc1noc(CC)n1` (centres undefined), the cytotoxicity at 10 µM is -9.06%.
The result for `CN1CCN(C2CCN(Cc3noc(-c4ccccc4)n3)CC2)C1=O` reads 9.5%; that for `CC(C)C(N)C1=NC(=C2N=CN=N2)NO1` (centres undefined), 8.86%; that for `O=C1CC(C(=O)NCc2ccccc2Oc2ccccc2F)CCN1` (centres undefined), -2.81%.
The result for `Cc1nc(C(=O)N2CCCC(c3nc(C(C)C)cs3)C2)c[nH]1` (centres undefined) reads -41.7%; that for `Cc1csc(N(C)C(=O)C2CC(=O)N(CCc3ccccc3)C2)n1` (centres undefined), -99.4%; that for `Cc1ccc(NC(=O)N(C)C)c(C(=O)OCC(=O)NC(C)C(C)C)c1` (centres undefined), -14.9%.
To `N#CC1(NC(=O)c2ccc(F)cc2OC(F)F)CCOCC1` belongs 2.24%.
For the compound `CCOC(=O)C(C)NC(=O)CCc1ccc(F)cc1` (centres undefined), the cytotoxicity at 10 µM is -9.92%.
With `COCCN(C)CC1CCCN1S(=O)(=O)c1cc(C)oc1C` (centres undefined), the cytotoxicity at 10 µM was 0.729%.
To `COc1ccc(CC(=O)N2CCC(c3nncn3C)CC2)cc1F` belongs 2.01%; to `CN(CC(=O)Nc1ccccc1C(=O)NC1CC1)Cc1ccccc1Cl`, -8.18%.
As to `Cc1cccc(NC(=O)CN(C)C(=O)c2ccc(-n3cccc3)nc2)n1`, the cytotoxicity at 10 µM was -4.4%.
The result for `COc1c(C2CCCN2CC(=O)N2CCCCC2)c(C)nn1C` (centres undefined) reads 0.113%; that for `COC(=O)N1CCC(Nc2ccc(Cl)c(C#N)n2)CC1`, 1.96%.
As to `Cc1ccc(CCC(=O)N2CCn3c(nnc3C(C)C)C2)cc1Cl`, the cytotoxicity at 10 µM was -5.45%.
In the case of `CC(C)c1n[nH]c(C2CN(C(=O)COc3ccc(F)cc3)CCO2)n1` (centres undefined), the cytotoxicity at 10 µM is -5.7%.
For `O=C(NCCn1ccnc1)C1(c2ccc3c(c2)OCCO3)CCCC1`, the cytotoxicity at 10 µM is -4.38%.
Turning to `CCOC(=O)COc1cccc(NC(=O)C2COCCO2)c1` (centres undefined), the cytotoxicity at 10 µM came out at 7.01%.
Turning to `c1cc(C2CCN(Cc3nc(-c4ccsc4)no3)CC2)[nH]n1`, the cytotoxicity at 10 µM is 8.44%.
The result for `Cc1c(C(C)NC(=O)C2CCCCC2)cnn1C` (centres undefined) reads -4.79%.
For the compound `CCc1nnc2n1CCN(C(=O)c1ccc3c(c1)[nH]c(=O)n3C)C2`, the cytotoxicity at 10 µM was -3.22%.
Turning to `Cc1cn(-c2ccccc2)nc1NS(=O)(=O)c1cc(C(=O)O)sc1C`, the cytotoxicity at 10 µM is -4.87%.
Turning to `Cc1nc(C)n(CC2CCCN2CC(=O)NCCC#N)n1` (centres undefined), the cytotoxicity at 10 µM is -2.78%.
As for `CC(CNC(=O)c1nc(N2CCOCC2)ncc1Cl)c1ccccc1` (centres undefined), the cytotoxicity at 10 µM was found to be 0.666%.
As to `NC(=O)c1cccc(OCCC(=O)NC2CCc3c(F)cccc32)c1` (centres undefined), the cytotoxicity at 10 µM was 9.86%.
To `O=C(c1coc2ccccc12)N1CCCC1` belongs -1.15%; to `CCN(CC(=O)Nc1c(C)nn(C)c1C)CC(O)c1ccc(C)cc1` (centres undefined), -8.14%; to `CC(C)(O)CNC(=O)c1sccc1Br`, -5.58%.
Take `Cc1nn(-c2ccccc2)nc1C(=O)NCC(c1ccco1)N(C)C` (centres undefined): the cytotoxicity at 10 µM turned out to be 6.51%.
In the case of `Cc1nc(C(=O)N(C)C2CC(=O)N(Cc3ccccc3)C2=O)cs1` (centres undefined), the cytotoxicity at 10 µM was found to be 0.423%.
Regarding `CN1CC(C(=O)NC2(c3ccc(Cl)cc3)CCOCC2)CC1=O` (centres undefined), the cytotoxicity at 10 µM was 13.8%.
Take `Cc1nc(C2CCCN2C(=O)c2ccc(=O)n(C)n2)no1` (centres undefined): the cytotoxicity at 10 µM was -2.64%.
As to `Cc1nccc(CNC(=O)NCC(C)Oc2ccccc2F)n1` (centres undefined), the cytotoxicity at 10 µM is -13.2%.
Take `Cc1noc(C)c1CN(C)C(=O)COc1cccc(C#N)c1`: the cytotoxicity at 10 µM came out at 5.3%.
Consider `Cc1ccc(C)c(CS(=O)(=O)CC(=O)NC(C)c2ccc(F)cc2F)c1` (centres undefined), for which the cytotoxicity at 10 µM came to 9.71%.
The result for `CCNC(=O)CCC(=O)Nc1nc(C)c(Cc2ccc(F)cc2)s1` reads 6.68%; that for `CC(C)c1nncn1CCNC(=O)c1ccc(Cl)cc1O`, -5.01%; that for `O=C(NCC[S+]([O-])c1ccccc1)NCC(F)(F)F` (centres undefined), -1.09%.
For `CCCNC(=O)Nc1cc2c(cc1SC)OCCO2`, the cytotoxicity at 10 µM is -19%.
To `COc1ccc(OC)c(CNCCc2cc(F)cc3c2OCOC3)c1` belongs -8.08%; to `Fc1cccc(C2(CNC3CCOC4(CCOCC4)C3)CCOCC2)c1` (centres undefined), 0.616%.
As for `CCn1c(C)nnc1SCCNc1cc(COC)ncn1`, the cytotoxicity at 10 µM came to 6.35%.
As to `CN(Cc1nc(COc2ccccc2)no1)CC1Cc2ccccc2O1` (centres undefined), the cytotoxicity at 10 µM is -4.4%.
As to `COCCn1ccnc1-c1cc(CN2CCCCC2)cs1`, the cytotoxicity at 10 µM was -151%.
`CSCc1noc(CNC(=O)C2CCN(C(C)C)CC2)n1`: the cytotoxicity at 10 µM is -2.86%.
To `Cc1cnc(C)c(N2CCC(c3nccn3Cc3cscn3)CC2)n1` belongs 1.89%; to `CCOCc1nc2c(c(NC(COC)c3ccccn3)n1)CCNCC2` (centres undefined), -3.21%; to `NC(=O)CN1CCCC(C(=O)N2CCC(O)(Cc3ccccc3)CC2)C1` (centres undefined), -7.36%.
Turning to `Cc1cc(NC2CCN(c3ccc(F)cc3)CC2)n2nc(C)cc2n1`, the cytotoxicity at 10 µM is -0.527%.
Consider `Cc1ccc(CN2CCN(c3ncccc3Cl)CC2CCO)cc1` (centres undefined), for which the cytotoxicity at 10 µM is -1.04%.
To `CN(CC1CCCCO1)c1nncc(-c2cccc(F)c2)n1` (centres undefined) belongs 8.01%; to `O=C(c1ccc2sccc2c1)N1CCC(C(=O)O)(n2ccnc2)CC1`, 2.69%.
To `COc1ccc(C(=O)NCc2cc(N3CCOCC3)ncn2)o1` belongs 4.39%.
As for `COC(C)(C)CC(C)NCc1cn2ccccc2n1` (centres undefined), the cytotoxicity at 10 µM is -3.48%.
Take `OC1CCN(c2ccnc(NCCN3CCc4ccccc4C3)n2)C1` (centres undefined): the cytotoxicity at 10 µM was -11.8%.
Take `CC(C)n1cnnc1CN(C)CC1CCCNC1` (centres undefined): the cytotoxicity at 10 µM worked out at 3.05%.
Turning to `CCOCCn1c(=O)[nH]c2cc(C(=O)N(C)Cc3ccno3)ccc21`, the cytotoxicity at 10 µM is -1.79%.
On to `CCC(C(=O)NCc1nc(C)cc(C(F)(F)F)n1)n1cccn1` (centres undefined), for which the cytotoxicity at 10 µM is -17.1%.
For `CCN(CC)Cc1cc(C(=O)N2CCC3(CCN(C)CC3)C2)c(C)o1`, the cytotoxicity at 10 µM was found to be 4.92%.
For `CCN1CCN(C(=O)c2cnc(Cc3c(Cl)cccc3Cl)nc2O)CC1`, the cytotoxicity at 10 µM came out at 2.57%.
On to `CCN(Cc1cc(-c2ccccn2)no1)C1CCS(=O)(=O)C1` (centres undefined), for which the cytotoxicity at 10 µM was -14.9%.
Turning to `O=S(=O)(Nc1ccc2c(c1)OCCO2)N1CCCCC1`, the cytotoxicity at 10 µM is 3.96%.
The result for `CCc1cn[nH]c1C1CCCN(C(=O)c2noc(C)c2COC)C1` (centres undefined) reads -1.67%; that for `COc1ccccc1OC1(C(=O)O)CCN(c2nccnc2C)CC1`, -10.4%.
`CN1CCC(CCNC(=O)c2ccc(N(C)S(C)(=O)=O)cc2Cl)CC1`: the cytotoxicity at 10 µM is -10.1%.
For the compound `CCN(Cc1ccc2c(c1)OCCO2)C(=O)NCCc1cnn(C)c1`, the cytotoxicity at 10 µM is -3.72%.
The result for `CCC(=O)Nc1ccc2c(ccn2CC(=O)N(CC)CC)c1` reads -12.2%; that for `Cc1nnc(CN2CCCC(c3cc(C(N)=O)[nH]n3)C2)o1` (centres undefined), -7.32%.
As to `CCN(Cc1ccc(OC)c(F)c1)C(=O)c1ccc(C)[nH]c1=O`, the cytotoxicity at 10 µM is -8.08%.
Turning to `Cc1ccc(OCCNC(=O)C(C)n2cncn2)cc1` (centres undefined), the cytotoxicity at 10 µM was -3.53%.
For `COc1ccc(COCC(O)CNC(=O)c2cccnc2)cc1` (centres undefined), the cytotoxicity at 10 µM worked out at 7.94%.
The result for `Cc1cccc(C(=O)NCc2ccc(N3CCCCC3)nc2)n1` reads 4.26%; that for `O=C(COCC1CC1)N1CCCC(n2cccn2)C1` (centres undefined), 4.6%.
For the compound `O=C(CCOc1cccc(F)c1)N1CCCC(n2cncn2)C1` (centres undefined), the cytotoxicity at 10 µM was -0.192%.
For `Cn1cnnc1C1CCCN(C(=O)c2ccccc2Cl)C1` (centres undefined), the cytotoxicity at 10 µM was determined as 3.59%.
For the compound `CCOc1ncccc1C(=O)N(C)Cc1ncc(C)c(OC)c1C`, the cytotoxicity at 10 µM amounted to 3.06%.
On to `Cc1n[nH]c(C)c1NC(=O)CN1CCOC(Cn2cccn2)C1` (centres undefined), for which the cytotoxicity at 10 µM was -2.82%.
As for `CN(C)C(=O)Cn1c2c(ccc1=O)CC(NCc1ccoc1)CC2` (centres undefined), the cytotoxicity at 10 µM was found to be 16.5%.
In the case of `Cc1ccc(S(=O)(=O)NCC(C)(C)N)c(F)c1`, the cytotoxicity at 10 µM amounted to 7.42%.
Consider `Cc1ccc(CN2CCc3c(C(=O)N(C)C)nn(C)c3C2)s1`, for which the cytotoxicity at 10 µM is -12.4%.
For `CC(C)N1CCC(c2nc3ccc(-c4ccnn4C)cn3n2)CC1`, the cytotoxicity at 10 µM was 14.9%.
